Compound activity from PubChem BioAssay.
SENP8 block-1: inhibitors of human SENP8 protease; Q96LD8; 360,000 compounds, 0.64% hits; recombinant SENP8, Nedd8 substrate fluorescence; inhibition, % at 20 µM; in the data active = inhibition mostly above about 40%, no sharp cut-off; inactive = mostly below about 27%
Target sequence (Q96LD8 whole entry, looked up): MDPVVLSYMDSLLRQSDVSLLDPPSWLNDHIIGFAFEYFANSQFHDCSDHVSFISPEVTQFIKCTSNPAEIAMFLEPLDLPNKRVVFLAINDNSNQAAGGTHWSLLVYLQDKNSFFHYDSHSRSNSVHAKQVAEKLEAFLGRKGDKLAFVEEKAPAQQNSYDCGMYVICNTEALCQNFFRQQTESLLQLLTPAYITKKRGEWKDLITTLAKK
Platelet DG rel: platelet dense granule release activity. human platelet-rich plasma, SFLLRN dense granule ATP release, luminescence. 300,000 compounds, 0.22% hits. inhibition, %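 (compounds screened at 7.5 µM in platelet-rich plasma)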;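 active = mean replicate score, as percent of positive control, at or above 50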
SENP6 inh: inhibitors of human SENP6 protease | 330,000 compounds, 1.8% hits | Recombinant SENP6 catalytic domain, aminoluciferin luminescence | inhibition, % at 10 µM;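 active = inhibition above about 50% at the single tested dose, limit read from the data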
SENP7 inh: blocks the human protease SENP7 | Q9BQF6 | recombinant SENP7, Z-RLRGG-aminoluciferin luminescence, 40 min | inhibition, % at 5 µM | 330,000 compounds, 1.5% hits | AID 434973;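 active = inhibition above about 50% at the single test dose, limit read from the data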
SENP1 FRET inh: inhibitors of human SENP1 SUMO protease catalytic domain | AID 624204 | inhibition, % at 10 µM | 360,000 compounds, 0.21% hits | recombinant SENP1 catalytic domain, CyPet-SUMO1-YPet FRET cleavage | Q9P0U3;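 active = inhibition at least 30% at 10 µM, raw YFP signal under a set limit, fluorescence ratio 0.5 to 1.5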
Target sequence (Q9P0U3 419-644 limits assumed): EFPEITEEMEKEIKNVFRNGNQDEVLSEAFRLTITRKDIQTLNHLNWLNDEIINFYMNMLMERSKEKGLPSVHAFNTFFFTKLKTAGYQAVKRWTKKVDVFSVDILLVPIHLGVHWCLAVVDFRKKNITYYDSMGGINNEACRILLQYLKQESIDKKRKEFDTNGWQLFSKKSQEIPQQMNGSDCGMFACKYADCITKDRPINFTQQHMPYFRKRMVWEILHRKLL
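system = hSENP1 catalytic domain, recombinant | reagent = SFCypet-SUMO1-SFYpet substrate at 25 nM | doses = one dose per compound, 10 µM, 0.5% DMSO | incubation = enzyme reaction for 50 min at room temperature, dark | measured by = FRET, CFP and YFP emission | controls = no-enzyme low, enzyme-DMSO high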
SENP8 block-2: blocks the human protease SENP8. Q96LD8. purified SENP8, Z-RLRGG-aminoluciferin cleavage, luminescence. inhibition, % at 10 µM. 330,000 compounds, 1.2% hits. AID 2540; in the data active = inhibition above about 50%
SENP8 conf: confirmation of human SENP8 protease inhibitors. shares compounds with SENP7 inh. Recombinant SENP8, Z-RLRGG-aminoluciferin luminescence, 60 min. inhibition, % at 12.5 µM. 6,200 compounds, 40% hits;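 active = mean inhibition across replicates above about 50%, limit read from the data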
SENP6 conf: confirmation of human SENP6 protease inhibitors; 6,200 compounds, 58% hits; inhibition, % at 12.5 µM; AID 488915; recombinant SENP6, Z-RLRGG-aminoluciferin luminescence; shares compounds with SENP7 inh
SENP7 confirm: human SENP7 inhibition, confirmed; 6,200 compounds, 69% hits; shares compounds with SENP7 inh; recombinant SENP7, Z-RLRGG-aminoluciferin luminescence, 40 min; inhibition, % at 12.5 µM
Casp3 select: caspase-3 inhibition (SENP selectivity assay) | shares compounds with SENP7 inh | purified caspase-3, Z-DEVD-aminoluciferin luminescence, 60 min | inhibition, % at 12.5 µM | 6,200 compounds, 60% hits | AID 488918;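 active = mean inhibition above about 50%, limit read from the data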
Target sequence (P42574 28-227 limits assumed): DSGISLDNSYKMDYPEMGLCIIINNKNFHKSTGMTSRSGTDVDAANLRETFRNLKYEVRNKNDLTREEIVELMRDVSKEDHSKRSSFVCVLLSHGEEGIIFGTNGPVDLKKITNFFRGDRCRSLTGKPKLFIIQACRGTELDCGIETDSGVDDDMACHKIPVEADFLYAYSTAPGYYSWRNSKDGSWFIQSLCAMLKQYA
SENP luc ctr: interferes with luciferase luminescence in SENP counter-screen. shares compounds with SENP7 inh. Pre-incubated SENP8/Z-RLRGG-aminoluciferin, luciferase luminescence interference. inhibition, % at 12.5 µM. 6,200 compounds, 39% hits;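 active = mean inhibition above about 50% when retested at one dose, limit read from the data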
Large screens that a line does not name were inactive (follow-up assays come after a bar, where shown). Most compounds without a hit are left out; they make up all but 2.6% or so of the library.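 Rule for the calls, unless noted: active = mean inhibition above about 50% in the one-dose retest (limit read from the data); inactive = the rest.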

O=C(Nc1ccc(NC(=O)c2ccco2)nc1)c1ccccn1	SENP6 inh 54.1, SENP7 inh 50.7 | SENP8 conf inactive | SENP6 conf inactive | SENP7 confirm 74.5 | Casp3 select 80.5 | SENP luc ctr inactive
CC(C)c1ccc(S(=O)(=O)/N=C2/C=CC(=O)c3ccccc32)cc1	none (no result: SENP8 block-1, Platelet DG rel, SENP1 FRET inh)
O=C(CN1C(=O)C2(OCCCO2)c2ccccc21)NCc1ccccc1	SENP7 inh 52.1 | SENP8 conf inactive | SENP6 conf inactive | SENP7 confirm inactive | Casp3 select inactive | SENP luc ctr inactive
c1ccc(CCn2cccc2)nc1	none (no result: Platelet DG rel, SENP6 inh, SENP7 inh, SENP8 block-2)
Cc1ccc(NC(CC(=O)c2ccccc2)c2ccc(F)cc2)cc1 (stereo unspecified)	none
O=C(Nc1cccc(O)c1)c1cc(-c2ccco2)on1	SENP6 inh 92, SENP8 block-2 84 | SENP8 conf 90 | SENP6 conf 91 | SENP7 confirm 98 | Casp3 select 90 | SENP luc ctr 90
CCOC(=O)c1c(C)oc2c1cc(O)c1ccccc12	SENP7 inh 71.7 | SENP8 conf inactive | SENP6 conf inactive | SENP7 confirm inactive | Casp3 select inactive | SENP luc ctr inactive
O=C1C(C=Nc2ccccc2O)=C(O)c2ccccc21	SENP8 block-1 44.8, SENP6 inh 96.2, SENP8 block-2 95.0 | SENP8 conf 88.5 | SENP6 conf 95.2 | SENP7 confirm 100.1 | Casp3 select 94.9 | SENP luc ctr 95.6
C=CCn1c(N)c(C(=O)Nc2ccccc2)c2nc3ccccc3nc21	SENP6 inh 64, SENP8 block-2 52 | SENP8 conf inactive | SENP6 conf inactive | SENP7 confirm inactive | Casp3 select inactive | SENP luc ctr inactive
CCCS(=O)(=O)c1cnc(C2COc3ccccc3O2)nc1N (stereo unspecified)	Platelet DG rel 66, SENP6 inh 93, SENP7 inh 94, SENP8 block-2 87 | SENP8 conf 82 | SENP6 conf 92 | SENP7 confirm 100 | Casp3 select 96 | SENP luc ctr inactive
Cc1cc(C)c(C#N)c(N2CCN(c3ccccc3F)CC2)n1	none
COc1ccc2nc3cccc(OC)c3nc2c1	SENP6 inh 72.6 | SENP8 conf inactive | SENP6 conf inactive | SENP7 confirm inactive | Casp3 select 51.3 | SENP luc ctr inactive
Cc1ccc2nc(-c3ccc(NC(=O)C4CCCO4)cc3)[nH]c2c1 (stereo unspecified)	SENP6 inh 53 | SENP8 conf inactive | SENP6 conf inactive | SENP7 confirm 68 | Casp3 select 58 | SENP luc ctr inactive
CC(=O)Nc1ccc(NC2=C/C(=N/S(=O)(=O)c3cccs3)c3ccccc3C2=O)cc1	SENP8 block-1 68.8, SENP6 inh 92.8, SENP7 inh 54.1, SENP8 block-2 79.2 | SENP8 conf 90.0 | SENP6 conf 95.5 | SENP7 confirm 85.2 | Casp3 select 51.1 | SENP luc ctr inactive
Cc1ccc(C)c(N/C=C(\C#N)c2nc3ccccc3o2)c1	none
O=C(O)c1cccc(NC(=S)N/N=C/c2ccccn2)c1	SENP7 inh 77.4, SENP8 block-2 61.7 | SENP8 conf 77.0 | SENP6 conf 75.6 | SENP7 confirm 94.8 | Casp3 select inactive | SENP luc ctr 74.7
O=C(Nc1cccc(C(F)(F)F)c1)c1cc[n+]([O-])cc1	none
COc1ccc(OC)c(/C=N/N=C(\N)c2nonc2N)c1	none
COc1ccc(N=CC2=C(O)c3ccccc3C2=O)cc1	SENP8 block-1 45.8, Platelet DG rel 59.5, SENP6 inh 95.2, SENP7 inh 99.1, SENP8 block-2 92.9 | SENP8 conf inactive | SENP6 conf 67.2 | SENP7 confirm inactive | Casp3 select 89.0 | SENP luc ctr inactive
O=C(Nc1cccnc1)c1ccc(Cl)c(S(=O)(=O)N2CCCCC2)c1	none
CCN(CC(=O)Nc1ccccc1C(F)(F)F)C(=O)/C=C/c1ccc(Cl)c([N+](=O)[O-])c1	none
COc1ccc(-c2cc3ccc(O)cc3oc2=O)cc1	SENP6 inh 88, SENP7 inh 58, SENP8 block-2 83 | SENP8 conf 73 | SENP6 conf 77 | SENP7 confirm 93 | Casp3 select 76 | SENP luc ctr 62
COC(=O)c1c(NC(=O)c2ccccc2C(=O)O)sc2c1CCCC2	none (no result: Platelet DG rel, SENP6 inh, SENP7 inh, SENP8 block-2)
CCSC1=N/C(=C\c2ccc3c(c2)OCO3)C(=O)S1	none
Cc1ccc(S(=O)(=O)Nc2ccc3ccccc3c2[N+](=O)[O-])cc1	none (no result: Platelet DG rel, SENP6 inh, SENP7 inh, SENP8 block-2)
S=C(Nc1ccccn1)c1ccccn1	SENP7 inh 84, SENP8 block-2 68 | SENP8 conf 53 | SENP6 conf 76 | SENP7 confirm 94 | Casp3 select 86 | SENP luc ctr inactive
F[B-](F)(F)COCc1ccccc1Br	none (no result: Platelet DG rel, SENP6 inh, SENP7 inh, SENP8 block-2)
COc1ccc(S(=O)(=O)N2CCCOC2CNC(=O)C(=O)NC2CCCC2)cc1 (stereo unspecified)	none
C/C(CCC(C)C)=N\Nc1ccc(S(N)(=O)=O)cc1[N+](=O)[O-]	none
CSc1cccc(NC(=O)Nc2ccccc2)c1	none
Cc1cc(C)cc(CC(=O)N2CCC2(C)C(=O)NS(=O)(=O)c2cccc(F)c2)c1 (stereo unspecified)	none (no result: Platelet DG rel, SENP6 inh, SENP7 inh, SENP8 block-2)
O=C1Nc2ccccc2N(O)N1c1cc(-c2cccc(Cl)c2)no1	SENP7 inh 60.4, SENP8 block-2 57.5 | SENP8 conf 83.3 | SENP6 conf 80.3 | SENP7 confirm 93.1 | Casp3 select 88.3 | SENP luc ctr 80.8
Nc1ccc2c(c1)C(=NO)c1ccccc1-2	none (no result: Platelet DG rel, SENP6 inh, SENP7 inh, SENP8 block-2)
CCOC(=O)c1sc(NC(=O)c2ccc(CC)s2)nc1C	SENP7 inh 66.9 | SENP8 conf inactive | SENP6 conf inactive | SENP7 confirm inactive | Casp3 select inactive | SENP luc ctr inactive
CN(C)S(=O)(=O)Oc1ccc(C(=O)Nc2cccc(C(F)(F)F)c2)cc1	none
Cc1ccc(NC(=O)/C(=C\c2ccccc2)NC(=O)/C=C/c2ccccc2)cc1	none
COc1cc(OC)cc(C(=O)Nn2c(C)nc3ccccc3c2=O)c1	none
